For five compounds, Activity, inhibition and MIC results are on record in ChEMBL document CHEMBL3351960, “Lumazine peptides penilumamides B-D and the cyclic pentapeptide asperpeptide A from a gorgonian-derived Aspergillus sp. fungus” (2014).

≈ marks a conversion by molar mass, not a printed value. Calls of active or inactive are those of the source. The rule behind the calls is not given here. *1 amine or outer side, *2 acyl side, *3 side chain or, on linkers, in order; H or OH if unused. Where a SMILES comes first, the peptide text is derived from it. [ ]: non-standard residue; d: D form. X1 = O=C(c1cc(O)ccc1N[*:1])[*:2]

One experiment concerns Kocuria rhizophila. The experiment is described as follows: Antibacterial activity against Kocuria rhizophila. The experiment is classed as functional, organism-based. In a few lines: (§1)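 Run by a previously published antibacterial method against a 10-strain panel, with ciprofloxacin as positive control.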
For another experiment, the system named is Pseudomonas putida. The experiment can be described thus: Antibacterial activity against Pseudomonas putida. The class given is functional, organism-based. In a few lines:
as §1

Another experiment has as its system Pseudomonas aeruginosa. The experiment is described as follows: Antibacterial activity against Pseudomonas aeruginosa. The experiment is classed as functional, organism-based. In a few lines:
as §1

Another experiment relates to HCT-116. The experiment is described as follows: Cytotoxicity against human HCT116 cells by SRB assay. The experiment is classed as functional, cell-based. In short, it runs like this:
(§2)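 A549 lung carcinoma, HCT-116 colorectal cancer and HeLa cervical carcinoma cells were scored by sulforhodamine B assay, with adriamycin as positive control.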

In experiment [1] the test system is Respiratory syncytial virus. The experiment is described as follows: Antiviral activity against respiratory syncytial virus. The class given is functional, organism-based. In short, it runs like this:
(§3)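 Tested against RSV and HSV-1 by established procedures, with ribavirin as positive control.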

The test system of another experiment is A549. The experiment can be described thus: Cytotoxicity against human A549 cells by SRB assay. The class given is functional, cell-based. In short, it runs like this: as §2
The test system of another experiment is Escherichia coli. The experiment can be described thus: Antibacterial activity against Escherichia coli. The experiment is classed as functional, organism-based. In a few lines: as §1
For experiment [2], the system named is Staphylococcus epidermidis. The experiment can be described thus: Antibacterial activity against Staphylococcus epidermidis. The experiment is classed as functional. In a few lines:
as §1

The test system of the next experiment is Bacillus cereus. The experiment is described as follows: Antibacterial activity against Bacillus cereus. The experiment is classed as functional. In short, it runs like this: as §1
The test system of a further experiment is Human alphaherpesvirus 1. The experiment is described as follows: Antiviral activity against HSV1. The class given is functional, organism-based. In short, it runs like this:
as §3

A further experiment concerns HL-60. The experiment can be described thus: Cytotoxicity against human HL60 cells by MTT assay. The experiment is classed as functional, cell-based. In short, it runs like this: (§4)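 K562 erythroleukemia and HL-60 promyelocytic leukemia cells were scored by MTT method, with adriamycin as positive control.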
Another experiment relates to Acetylcholinesterase. The experiment can be described thus: Inhibition of AChE (unknown origin) by Ellman's method. The following applies: Homo sapiens.
The subject of another experiment is HeLa. The experiment is described as follows: Cytotoxicity against human HeLa cells by SRB assay. The class given is functional, cell-based. In a few lines:
as §2

The next experiment concerns K562. The experiment can be described thus: Cytotoxicity against human K562 cells by MTT assay. The experiment is classed as functional, cell-based. In short, it runs like this:
as §4

A further experiment relates to Vibrio parahaemolyticus. The experiment is described as follows: Antibacterial activity against Vibrio parahaemolyticus. The class given is functional, organism-based. In a few lines: as §1
The test system of another experiment is Nocardia brasiliensis. The experiment is described as follows: Antibacterial activity against Nocardia brasiliensis. The experiment is classed as functional, organism-based. In short, it runs like this:
as §1

For the next experiment, the system named is Salmonella enterica. The experiment can be described thus: Antibacterial activity against Salmonella enterica. The experiment is classed as functional, organism-based. In short, it runs like this: as §1
Another experiment has as its system Staphylococcus aureus. The experiment is described as follows: Antibacterial activity against Staphylococcus aureus. The class given is functional, organism-based. In short, it runs like this: as §1

For the compound `COC(=O)c1ccccc1NC(=O)[C@H](CCSC)NC(=O)c1cnc2c(n1)c(=O)n(C)c(=O)n2C`, the result (with Kocuria rhizophila; with Pseudomonas putida; with Pseudomonas aeruginosa; in the experiment with HCT-116; in experiment [1]; in the experiment with A549) was inactive. Further, the result (in the experiment with Escherichia coli; in [2]; in the experiment on Bacillus cereus; in the experiment with Human alphaherpesvirus 1; in the experiment on HL-60; with HeLa) was inactive. For the same compound, the outcome in the experiment with K562, in the experiment on Vibrio parahaemolyticus, in the experiment with Nocardia brasiliensis, in the experiment with Salmonella enterica and in the experiment on Staphylococcus aureus was inactive. Besides, in the experiment on Acetylcholinesterase, the inhibition entry was “inactive”.
With `COC(=O)c1ccccc1NC(=O)[C@H](CC[S+](C)[O-])NC(=O)c1cnc2c(n1)c(=O)n(C)c(=O)n2C` (some centres undefined), the result (in the experiment on Kocuria rhizophila; in the experiment on Pseudomonas putida; with Pseudomonas aeruginosa; in the experiment with HCT-116; in [1]; with A549) was inactive. In addition, the outcome (with Escherichia coli; in experiment [2]; with Bacillus cereus; in the experiment with Human alphaherpesvirus 1; with HL-60; in the experiment with HeLa) was inactive. Besides, the outcome in the experiment on K562, with Vibrio parahaemolyticus, in the experiment on Nocardia brasiliensis, in the experiment with Salmonella enterica and in the experiment on Staphylococcus aureus was inactive. Further, in the experiment with Acetylcholinesterase, the inhibition entry was “inactive”.
Regarding `C[C@H](NC(=O)c1cnc2c(n1)c(=O)n(C)c(=O)n2C)C(=O)Nc1ccccc1C(N)=O`, the outcome (in the experiment on Kocuria rhizophila; in the experiment with Pseudomonas putida; with Pseudomonas aeruginosa; in the experiment with HCT-116; in experiment [1]; in the experiment on A549) was inactive. The outcome (in the experiment on Escherichia coli; in experiment [2]; with Bacillus cereus; with Human alphaherpesvirus 1; in the experiment on HL-60; in the experiment with HeLa) was inactive. Moreover, the result in the experiment with K562, in the experiment on Vibrio parahaemolyticus, in the experiment with Nocardia brasiliensis, in the experiment with Salmonella enterica and in the experiment with Staphylococcus aureus was inactive. Besides, the inhibition entry in the experiment on Acetylcholinesterase was “inactive”.
For the compound `C[C@@H]1NC(=O)[C@H](Cc2ccc(O)cc2)NC(=O)c2cc(O)ccc2NC(=O)[C@@H]2CCCN2C(=O)[C@H](C)NC1=O` (cyclo(AAP[X1]Y)), the MIC (in experiment [2]; in the experiment with Bacillus cereus) was 12.5 µM (≈ 6.72 µg/mL) in each case.
In the case of `COC(=O)c1ccccc1NC(=O)[C@H](CCS(C)(=O)=O)NC(=O)c1cnc2c(n1)c(=O)n(C)c(=O)n2C`, the outcome (in the experiment with Kocuria rhizophila; in the experiment with Pseudomonas putida; with Pseudomonas aeruginosa; with HCT-116; in [1]; in the experiment with A549) was inactive. Further, the result (in the experiment with Escherichia coli; in experiment [2]; in the experiment on Bacillus cereus; with Human alphaherpesvirus 1; in the experiment with HL-60; in the experiment with HeLa) was inactive. Also, the outcome in the experiment on K562, in the experiment with Vibrio parahaemolyticus, with Nocardia brasiliensis, in the experiment on Salmonella enterica and in the experiment with Staphylococcus aureus was inactive. In addition, the inhibition result in the experiment on Acetylcholinesterase is “inactive”.
